Measured values gathered from unrelated publications.
Each line is one published result; the experiments were not run side by side.
Target: Serine/threonine-protein kinase 38 (STK38, Homo sapiens, UniProt Q15208)

Compound | test | setting | remaining binding
N[C@@H]1CCN(c2nccc(-c3cnn4ncccc34)n2)C1 | binding | 1 µM | 84%
Cc1cnc(Nc2ccc(C(=O)N3CCC(N4CCCC4)CC3)cc2)nc1-c1cc2ccccc2s1 | binding, competition with immobilised ligand | 1 µM | 79%
Nc1ncc2c(n1)-c1c([nH]c3ccc(C#CC4CC4)cc13)CCCC2 | binding, competition with immobilised ligand | 1 µM | 87%
O=C(NCCCN1CCOCC1)c1ccc(Nc2nccc(-c3cc4ccccc4s3)n2)cc1 | binding, competition with immobilised ligand | 1 µM | 66%
O=C(NCC1CCOCC1)c1n[nH]cc1NC(=O)c1c(F)cccc1F | binding, competition with immobilised ligand | 1 µM | 84%
CNC(=O)[C@@H]1CC[C@@H](n2c(-c3ccc4cnccc4c3)nc3ccc(C(=O)NCc4cccc(C(N)=O)c4)cc32)C1 | binding, competition with immobilised ligand | 1 µM | 62%
C=CC(=O)N1CCC(C(=O)NCC(=O)N2CCN(c3nc(-c4cnc(N)nc4C(F)F)nc(N4CCOCC4)n3)CC2)CC1 | binding, competition with immobilised ligand | 1 µM | 88%
COc1ccnn2ncc(-c3ccnc(N(C)C)n3)c12 | binding | 1 µM | 100%
FC(F)(F)Oc1cccc(-c2cnc3ccc(-c4ccncc4)nn23)c1 | cell-free assay, competition with immobilised ligand | 5 µM | 80%
Cc1c[nH]c2nccc(Oc3c(F)cc(Nc4cc(Cl)nc(N)n4)cc3F)c12 | cell-free assay, competition with immobilised ligand | 0.1 µM | 89%
CN(C)c1ncc(F)c(-c2cnn3ncccc23)n1 | binding | 1 µM | 90%
Cc1c(NC(=O)c2cc(C(N)=O)nc3cc(F)ccc23)c(C(F)(F)F)nn1Cc1ccc(C(C)(C)C)cc1 | cell-free assay, competition with immobilised ligand | 1 µM | 93%
CN(C)c1nccc(-c2cnn3ncccc23)n1 | binding | 1 µM | 74%
CCOCCn1cc(C(=O)Nc2ccc(-n3nc(-c4cccnc4)cc3C(F)(F)F)cn2)ccc1=O | cell-free assay, competition with immobilised ligand | 1 µM | 91%
O=C(c1ccc(Nc2ncc(Cl)c(-c3cc4ccccc4s3)n2)cc1)N1CCC(N2CCCC2)CC1 | binding, competition with immobilised ligand | 1 µM | 78%
CCS(=O)(=O)c1cc2cc(C[C@@](O)(CC(C)(C)c3ccc(F)cc3C(N)=O)C(F)(F)F)[nH]c2cn1 | cell-free assay, competition with immobilised ligand | 1 µM | 76%
C[C@H]1CCN(c2nccc(-c3cnn4ncccc34)n2)C1 | binding | 1 µM | 93%
Cc1cc(-n2nc(Cc3cc(F)cc(C(F)(F)F)c3)nc2C)ccc1C(N)=O | cell-free assay, competition with immobilised ligand | 1 µM | 83%
Cc1cnn2ncc(-c3ccnc(N(C)C)n3)c2c1 | binding | 1 µM | 100%
COc1ccc2cc(OCC3(C(=O)O)CN(C(=O)c4ccc(F)cc4)C3)ccc2c1 | cell-free assay, competition with immobilised ligand | 1 µM | 98%
COc1cnc(Nc2cccc(S(N)(=O)=O)c2)nc1N1CCN(c2ccccc2)CC1 | binding, competition with immobilised ligand | 1 µM | 78%
